Here are results for four molecules from article PMC3107735 (Biochemistry, 2011).

Data set [1] concerns the target T1, thrombin (Bos taurus, UniProt P00735). As to the kind of experiment: Isothermal titration calorimetry. In kind it is binding, bovine. The following applies: for Ka / N (stoichiometry of binding) / ΔH / -TΔS / ΔG: thrombin in cell, 25°C; for Ka / N (stoichiometry of binding) / ΔH: pH 7.4; for -TΔS: computed from ΔG-ΔH; for ΔG: obtained from KA.
In a further data set the target is TM45-thrombin (Bos taurus, UniProt P00735). Nature of the data set: ITC, ligand titrated into TMEGF45-thrombin complex. In kind it is binding, bovine. As to conditions: TM45-thrombin in cell, 25°C; for Ka / N (stoichiometry of binding) / ΔH: pH 7.4; for -TΔS: computed from ΔG-ΔH; for ΔG: obtained from KA. Background: ITC needs no label: the signal is the heat of the interaction.

In a further data set the target is aptamer-thrombin complex (Bos taurus, UniProt P00735). As to the kind of experiment: ITC, ligand titrated into pre-formed aptamer-thrombin complex. As to conditions: apt-thrombin in cell, 25°C; for Ka / N (stoichiometry of binding) / ΔH: pH 7.4; for -TΔS: computed from ΔG-ΔH; for ΔG: obtained from KA. In kind it is binding, bovine.
The target in data set [2] is T1, thrombin. As to conditions: DSC; increases from 57°C for thrombin; cited from earlier work.
In the next data set the target is PPACK-thrombin (Bos taurus, UniProt P00735). As to the kind of experiment: ITC, ligand titrated into PPACK-thrombin. In kind it is binding, bovine. As to conditions: ppack-thrombin in cell, 25°C; for Ka / N (stoichiometry of binding) / ΔH: pH 7.4; for -TΔS: computed from ΔG-ΔH; for ΔG: obtained from KA. Summed up: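 Bovine α-thrombin treated with PPACK (1.1 μmol per 1 mL fraction, 3 h shaking, room temperature), re-purified by size exclusion the same day, and held at 6.5 μM in the cell (BCA). Buffer was 50 mM Bis-tris propane pH 7.4, 150 mM NaCl, 2.5 mM CaCl2. Degassed ligand at 65-70 μM was injected at 25°C with a 180 s initial delay. Heats were integrated and corrected for dilution; ΔG came from Ka and -TΔS from ΔG-ΔH.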

Data set [3] deals with T1, thrombin. As to the kind of experiment: Differential scanning calorimetry. Set-up: species or system bovine. The following applies: DSC; 25 μM thrombin; thrombin alone 56.9°C or 57.9°C (Figure 6 legend).

Where “and” joins values, the source holds several entries; their conditions need not be identical. Identical values can stand only once.

As for `CCC1CCN(C(=O)[C@H](CCCNC(=N)N)NS(=O)(=O)c2cccc3c(N(C)C)cccc23)CC1` [DAPA, dansyl-L-arginine-(3-ethyl-1,5-pantanediyl) amide], the Ka is given as 4.5 ± 0.5 ×10^7 M^-1 at thrombin [1] (with 2.5 mM calcium); 4.5 ± 2.5 ^1 ×10^7 M^-1 at thrombin [1] (without calcium); 5.9 ± 2.2 ×10^7 M^-1 at TM45-thrombin (with 2.5 mM calcium); 5.0 ± 1.8 ×10^7 M^-1 on TM45-thrombin (without calcium); 5.6 ± 2.1 ×10^7 M^-1 at aptamer-thrombin complex (with 2.5 mM calcium); 5.8 ± 0.37 ×10^7 M^-1 at aptamer-thrombin complex (without calcium). In addition, the “N (stoichiometry of binding)” value is listed as 0.9 ± 0.1 at thrombin [1] (with 2.5 mM calcium); 0.9 ± 0.1 at thrombin [1] (without calcium); 1.00 ± 0.06 on TM45-thrombin (with 2.5 mM calcium); 0.86 ± 0.02 at TM45-thrombin (without calcium); 1.06 ± 0.08 at aptamer-thrombin complex (with 2.5 mM calcium); 1.11 ± 0.1 on aptamer-thrombin complex (without calcium). In addition, the ΔH is recorded as -6.2 ± 0.04 kcal/mol at thrombin [1] (with 2.5 mM calcium); -5.0 ± 0.1 kcal/mol at TM45-thrombin (with 2.5 mM calcium); -4.5 ± 0.2 kcal/mol at TM45-thrombin (without calcium); -4.8 ± 0.2 kcal/mol on aptamer-thrombin complex (with 2.5 mM calcium); -4.2 ± 0.3 kcal/mol on aptamer-thrombin complex (without calcium). Further, the “-TΔS” value at thrombin [1] (with 2.5 mM calcium) was -4.2 ± 0.1 kcal/mol; at thrombin [1] (without calcium), -4.4 ± 0.6 kcal/mol; at TM45-thrombin (with 2.5 mM calcium), -5.5 ± 0.2 kcal/mol; on TM45-thrombin (without calcium) it was -6.0 ± 0.4 kcal/mol; on aptamer-thrombin complex (with 2.5 mM calcium) it was -5.7 ± 0.4 kcal/mol; on aptamer-thrombin complex (without calcium) it was -6.4 ± 0.7 kcal/mol. Also, the ΔG on thrombin [1] (with 2.5 mM calcium) is listed as -10.4 ± 0.1 kcal/mol; at thrombin [1] (without calcium) it was -10.3 ± 0.4 kcal/mol; on TM45-thrombin (with 2.5 mM calcium) it was -10.5 ± 0.2 kcal/mol; on TM45-thrombin (without calcium), -10.5 ± 0.2 kcal/mol; at aptamer-thrombin complex (with 2.5 mM calcium), -10.5 ± 0.3 kcal/mol; on aptamer-thrombin complex (without calcium) it was -10.6 ± 0.4 kcal/mol.

In the case of `NC(N)=NCCC[C@H](NC(=O)[C@@H]1CCCN1C(=O)[C@H](N)Cc1ccccc1)C(=O)CCl` [PPACK, DPhe-Pro-Arg-chloromethyl ketone], the “Tm of thrombin with ligand bound at the active site” value on thrombin [2] was 70 °C.

With GGTTGGTGTGGTTGG [aptamer], in the data set with thrombin [1] (with 2.5 mM calcium), the “N (stoichiometry of binding)” value came out at 0.87 ± 0.04, the ΔH was -22.4 ± 0.1 kcal/mol, the “-TΔS” value turned out to be 12.6 ± 1.0 kcal/mol and the ΔG was -9.8 ± 0.1 kcal/mol. Besides, in the data set with thrombin [1] (without calcium), the Ka was 0.9 ± 0.2 ×10^7 M^-1, the “N (stoichiometry of binding)” value was 0.96 ± 0.1, the ΔH is listed as -20.2 ± 0.8 kcal/mol and the “-TΔS” value is 10.5 ± 0.9 kcal/mol. For the same molecule, in the data set with thrombin [1] (without calcium), the ΔG is -9.7 ± 0.2 kcal/mol. Besides, the ΔH with thrombin [1] (without calcium, listed as DNA aptamer) is -20.2 kcal/mol. Moreover, in the data set with PPACK-thrombin (with 2.5 mM calcium), the Ka was 1.4 ± 0.6 ×10^7 M^-1, the “N (stoichiometry of binding)” value is on record as 0.9 ± 0.1, the ΔH is -21.0 ± 0.3 kcal/mol and the “-TΔS” value was 11.3 ± 0.004 kcal/mol. The ΔG with PPACK-thrombin (with 2.5 mM calcium) was -9.7 ± 0.3 kcal/mol. Further, in the data set with PPACK-thrombin (without calcium), the Ka is listed as 0.8 ± 0.1 ×10^7 M^-1, the “N (stoichiometry of binding)” value stood at 0.98 ± 0.02, the ΔH is recorded as -17.7 ± 1.1 kcal/mol and the “-TΔS” value was determined as 8.3 ± 1.2 kcal/mol. Further, in the data set with PPACK-thrombin (without calcium), the ΔG was -9.4 ± 0.8 kcal/mol. Also, in the data set with thrombin [3], the “melting (denaturation) temperature of thrombin with ligand bound at exosite 1” value was 57.9 °C and 58.7 °C.

For the molecule calcium, the “change in heat upon addition to thrombin in the cell (ITC)” value at thrombin [1] (calcium added to thrombin in the cell) is “no measurable direct binding”.
